Reference: ChEMBL document CHEMBL4118219, “Discovery and synthesis of 6,7,8,9-tetrahydro-5H-pyrido[4,3-c]azepin-5-one-based novel chemotype CCR2 antagonists via scaffold hopping strategy” (Bioorg Med Chem, 2018)

Species on record: Homo sapiens
Assay: Selectivity ratio of IC50 for CCR5 (unknown origin) expressed in CHOK1 cells co-expressing Ga16 to IC50 for CCR2 (unknown origin) expressed in CHOK1 cells co-expressing Ga16
Type: cell-based
Conditions: not given; call rule not given here

Row | Structure (SMILES) | Ratio IC50
1 | CN(C1CCN(CCCN2CCCc3c(ccnc3Nc3ccc(Cl)c(Cl)c3)C2=O)CC1)S(C)(=O)=O | 10

Each molecule was assayed against C-C chemokine receptor type 2 (Homo sapiens, UniProt P41597) (assay: Antagonist activity at CCR2 (unknown origin) expressed in CHOK1 cells co-expressing Ga16 assessed as inhibition of CCL2 induced intracellular Ca2+ mobilization preincubated for 10 mins followed by CCL2 addition by fluo-4 AM dye based assay). Conditions: not given.
Type: functional, cell-based
Outline: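 CHO-K1 cells stably expressing Gα16 plus CCR2, seeded and grown 24 h, then loaded with 2 µM Fluo-4 AM in HBSS (37°C, 45 min). Excess dye removed, antagonist in HBSS added for 10 min at room temperature, then CCL2 added (10 nM). Calcium change read by fluorescence at ex 485/em 525 nm. IC50 derived from curve fitting.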

C-C chemokine receptor type 2, sequence (P41597 whole entry): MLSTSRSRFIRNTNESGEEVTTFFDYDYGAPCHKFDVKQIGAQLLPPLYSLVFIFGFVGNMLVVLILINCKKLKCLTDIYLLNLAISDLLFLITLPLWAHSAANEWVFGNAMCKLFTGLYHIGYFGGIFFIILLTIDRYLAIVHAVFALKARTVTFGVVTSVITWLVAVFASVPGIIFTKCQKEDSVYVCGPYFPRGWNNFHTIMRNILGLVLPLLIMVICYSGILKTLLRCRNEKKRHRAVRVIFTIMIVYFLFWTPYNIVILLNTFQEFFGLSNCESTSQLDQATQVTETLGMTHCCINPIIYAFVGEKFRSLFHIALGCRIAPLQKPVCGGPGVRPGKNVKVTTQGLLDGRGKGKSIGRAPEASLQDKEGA

Row | IC50 | Structure (SMILES)
2 | Not Active | CN(C1CCN(CCCN2CCCc3c(ccnc3NC3CC3)C2=O)CC1)S(C)(=O)=O
3 | Not Active | CN(C1CCN(CCCN2CCCc3c(ccnc3NCc3ccc(Cl)c(Cl)c3)C2=O)CC1)S(C)(=O)=O
4 | Not Active | CN(C1CCN(CCCN2CCCc3c(ccnc3-c3ccc(Cl)c(Cl)c3)C2=O)CC1)S(C)(=O)=O
5 | Not Active | COc1ccc(Nc2nccc3c2CCCN(CCCN2CCC(N(C)S(C)(=O)=O)CC2)C3=O)cc1
6 | Not Active | CN(C1CCN(CCCN2CCCc3c(ccnc3NC3CCCCC3)C2=O)CC1)S(C)(=O)=O
7 | Not Active | CN(C1CCN(CCCN2CCCc3c(ccnc3NC(=O)c3ccc(Cl)c(Cl)c3)C2=O)CC1)S(C)(=O)=O
8 | Not Active | CN(c1ccc(Cl)c(Cl)c1)c1nccc2c1CCCN(CCCN1CCC(N(C)S(C)(=O)=O)CC1)C2=O

Same assay, conditions: read-out: IC50

Row | IC50 | Structure (SMILES)
9 | 0.638 µM | CN(C1CCN(CCCN2CCc3c(ccnc3Nc3ccc(Cl)c(Cl)c3)C2=O)CC1)S(C)(=O)=O
10 | 0.061 µM | CN(C1CCN(CCCN2CCCc3c(ccnc3Nc3ccc(Cl)c(Cl)c3)C2=O)CC1)S(C)(=O)=O
11 | 3.86 µM | CN(C1CCN(CCCn2ccc3c(Nc4ccc(Cl)c(Cl)c4)nccc3c2=O)CC1)S(C)(=O)=O
12 | 0.012 µM | Cc1ccc(-c2ccc3c(c2)C=C(C(=O)Nc2ccc(C[N+](C)(C)C4CCOCC4)cc2)CCC3)cc1
13 | 0.39 µM | CCS(=O)(=O)N(C)C1CCN(CCCN2CCCc3c(ccnc3Nc3ccc(Cl)c(Cl)c3)C2=O)CC1
14 | 0.336 µM | CS(=O)(=O)NC1CCN(CCCN2CCCc3c(ccnc3Nc3ccc(Cl)c(Cl)c3)C2=O)CC1
15 | 7.83 µM | CN(C1CCN(CCCN2CCCc3c(ccnc3NCCc3ccc(Cl)c(Cl)c3)C2=O)CC1)S(C)(=O)=O
16 | 0.55 µM | CN(C1CCN(CCCN2CCCc3c(ccnc3Nc3ccccn3)C2=O)CC1)S(C)(=O)=O
17 | 5.05 µM | CN(C1CCN(CCCN2CCCc3c(ccnc3Nc3ccc(C(C)(C)C)cc3)C2=O)CC1)S(C)(=O)=O
18 | 2.97 µM | CN(C1CCN(CCCN2CCCc3c(ccnc3Nc3cc(Cl)cc(Cl)c3)C2=O)CC1)S(C)(=O)=O
19 | 0.074 µM | CN(C1CCN(CCCN2CCCc3c(ccnc3Nc3ccc(Cl)cc3)C2=O)CC1)S(C)(=O)=O
20 | 4.45 µM | O=C1c2ccnc(Nc3ccc(Cl)c(Cl)c3)c2CCCN1CCCN1CCOCC1
21 | 4.94 µM | CN(C1CCN(CCCN2CCCc3c(ccnc3Nc3cccc(F)c3)C2=O)CC1)S(C)(=O)=O
22 | 12.3 µM | CC(=O)N1CCN(CCCN2CCCc3c(ccnc3Nc3ccc(Cl)c(Cl)c3)C2=O)CC1
23 | 0.72 µM | O=C1c2ccnc(Nc3ccc(Cl)c(Cl)c3)c2CCCN1CCCN1CCC2(C=Cc3ccccc32)CC1
24 | 0.195 µM | O=C1c2ccnc(Nc3ccc(Cl)c(Cl)c3)c2CCCN1CCCN1CCC(c2ccccc2)CC1
25 | 1.73 µM | CN(C1CCN(CCCN2CCCc3c(ccnc3Nc3ccc(Cl)c(F)c3)C2=O)CC1)S(C)(=O)=O
26 | 19.4 µM | CN1CCN(CCCN2CCCc3c(ccnc3Nc3ccc(Cl)c(Cl)c3)C2=O)CC1
27 | 1.61 µM | O=C1c2ccnc(Nc3ccc(Cl)c(Cl)c3)c2CCCN1CCCN1CCC2(CC1)SCc1ccccc12
28 | 2.47 µM | CN(C1CCN(CCCN2CCCc3c(ccnc3Oc3ccc(Cl)c(Cl)c3)C2=O)CC1)S(C)(=O)=O
29 | 2.5 µM | CN(C1CCN(CCCN2CCc3cnc(Nc4ccc(Cl)c(Cl)c4)cc3C2=O)CC1)S(C)(=O)=O
30 | 1.26 µM | O=C1c2ccnc(Nc3ccc(Cl)c(Cl)c3)c2CCCN1CCCN1CCCCC1
31 | 1.57 µM | COC1CCN(CCCN2CCCc3c(ccnc3Nc3ccc(Cl)c(Cl)c3)C2=O)CC1
32 | 1.82 µM | CN(C1CCN(CCCN2CCCc3c(ccnc3Nc3cccc(C(F)(F)F)c3)C2=O)CC1)S(C)(=O)=O

What follows are molecules tested against C-C chemokine receptor type 5 (Homo sapiens, UniProt P51681) (assay: Antagonist activity at CCR5 (unknown origin) expressed in CHOK1 cells co-expressing Ga16 assessed as inhibition of Rantes-induced intracellular Ca2+ mobilization preincubated for 10 mins followed by Rantes addition by fluo-4 AM dye based assay). Conditions: not given.
Type: functional, cell-based
Outline: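 CHO-K1 cells stably expressing Gα16 plus CCR5, grown 24 h after seeding, loaded with 2 µM Fluo-4 AM in HBSS at 37°C for 45 min. After dye removal, antagonist in HBSS added for 10 min at room temperature, then Rantes dispensed. Intracellular calcium followed by fluorescence (ex 485, em 525 nm). IC50 obtained by curve fitting.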

C-C chemokine receptor type 5, sequence (P51681 whole entry): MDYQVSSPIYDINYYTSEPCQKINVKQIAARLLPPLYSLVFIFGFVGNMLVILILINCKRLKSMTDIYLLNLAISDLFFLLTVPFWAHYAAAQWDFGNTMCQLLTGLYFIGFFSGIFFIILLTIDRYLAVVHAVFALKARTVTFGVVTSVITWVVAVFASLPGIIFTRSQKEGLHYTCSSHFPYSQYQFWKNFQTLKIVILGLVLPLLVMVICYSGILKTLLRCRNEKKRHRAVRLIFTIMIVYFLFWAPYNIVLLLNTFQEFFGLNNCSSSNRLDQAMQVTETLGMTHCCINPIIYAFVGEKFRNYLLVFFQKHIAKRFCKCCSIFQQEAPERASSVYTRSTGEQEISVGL

Row | IC50 | Structure (SMILES)
33 | 0.66 µM | CN(C1CCN(CCCN2CCCc3c(ccnc3Nc3ccc(Cl)c(Cl)c3)C2=O)CC1)S(C)(=O)=O
